Converted amounts (≈) assume the structure as drawn. The source made the active and inactive calls. The rule behind the calls is not given here.
Assays:
LNCaP = assay: Cytotoxicity against human LNCAP cells after 3 days by SRB assay; format: functional; details: 72 h, read-out: ED50 (the source's name)
[1] = Cytotoxicity against human KBVIN cells in presence of 1 ug/ml vinblastine after 3 days by SRB assay; format: functional; details: 72 h, read-out: ED50 (the source's name)
Lu1 = assay: Cytotoxicity against human Lu1 cells after 3 days by SRB assay; format: functional; details: Lu1, 72 h, read-out: ED50 (the source's name)
[2] = Cytotoxicity against human KBVIN cells after 3 days by SRB assay; format: functional; details: 72 h, read-out: ED50 (the source's name)
[3] = target: Human immunodeficiency virus type 1 reverse transcriptase (Human immunodeficiency virus 1) (UniProt Q72547); assay: Inhibition of HIV1 reverse transcriptase
KB = assay: Cytotoxicity against human KB cells after 3 days by SRB assay; format: functional; details: 72 h, read-out: ED50 (the source's name)
Plasmodium falciparum = assay: Antimalarial activity against Plasmodium falciparum by [3H]hypoxanthine uptake; format: functional, organism-based
ZR-75-1 = assay: Cytotoxicity against human ZR-75-1 cells after 3 days by SRB assay; format: functional; details: ZR-75-1, 72 h, read-out: ED50 (the source's name)
ASK = assay: Cytotoxicity against human ASK cells after 3 days by SRB assay; format: functional, cell-based
Procedure, shortened: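 ASK cell line: human astrocytoma.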

| SMILES | EC50 (LNCaP) [µg/mL] | EC50 [1] [µg/mL] | EC50 (Lu1) [µg/mL] | EC50 [2] [µg/mL] | Activity [3] | EC50 (KB) [µg/mL] | Activity (Plasmodium falciparum) | EC50 (ZR-75-1) [µg/mL] | ED50 (ASK) |
| --- | --- | --- | --- | --- | --- | --- | --- | --- | --- |
| C=C1C(=O)[C@]23[C@H](O)[C@H]1CC[C@H]2[C@@]12CO[C@@]3(O)C[C@@H]1C(C)(C)CC[C@@H]2OC(C)=O [RABDOCOETSIN B] | 0.6 (≈ 1.54 µM) | 7.2 | 0.5 (≈ 1.28 µM) | > 20 | inactive | 0.3 (≈ 0.768 µM) | inactive | 0.8 (≈ 2.05 µM) | inactive |
| Cc1c2ccncc2c(C)c2c1[nH]c1ccccc12 [ELLIPTECINE] | 0.8 (≈ 3.25 µM) | 0.2 | 0.2 (≈ 0.812 µM) | 0.3 (≈ 1.22 µM) | – | 0.04 (≈ 0.162 µM) | – | 0.9 (≈ 3.65 µM) | inactive |
| C=C1C(=O)[C@]23C[C@H]1C[C@H](OC(C)=O)[C@H]2[C@@]12CO[C@@]3(O)C[C@@H]1C(C)(C)CC[C@@H]2O [RABDOCOETSIN D] | 0.8 (≈ 2.05 µM) | 12.1 | 0.9 (≈ 2.3 µM) | 9.5 (≈ 24.3 µM) | inactive | 0.5 (≈ 1.28 µM) | inactive | 0.8 (≈ 2.05 µM) | inactive |
| C=C1C(=O)[C@]23[C@H](O)[C@H]1CC[C@H]2[C@@]12CO[C@@]3(O)C[C@@H]1C(C)(C)CC[C@@H]2O [MEGATHYRIN A] | 1.8 (≈ 5.17 µM) | 8.9 | 3.4 (≈ 9.76 µM) | 19.1 (≈ 54.8 µM) | inactive | 1.1 (≈ 3.16 µM) | inactive | 1.8 (≈ 5.17 µM) | inactive |
| COc1cc2c(c(OC)c1OC)-c1ccc(OC)c(=O)cc1[C@@H](NC(C)=O)CC2 [COLCHICINE] | 0.06 (≈ 0.15 µM) | 0.6 | 0.2 (≈ 0.501 µM) | 3.5 (≈ 8.76 µM) | – | 0.2 (≈ 0.501 µM) | – | 0.1 (≈ 0.25 µM) | Active |
| C=C1C(=O)[C@]23C[C@H]1C[C@H](O)[C@H]2[C@@]12CO[C@@]3(O)C[C@@H]1C(C)(C)CC[C@@H]2O [RABDOCOETSIN C] | 0.7 (≈ 2.01 µM) | > 20 | 0.4 (≈ 1.15 µM) | > 20 | inactive | 0.6 (≈ 1.72 µM) | inactive | 1 (≈ 2.87 µM) | inactive |

Reference: ChEMBL document CHEMBL1148073, “Cytotoxic diterpenoids from Isodon megathyrsus” (1994)
